Experimental data: ChEMBL document CHEMBL1146569, “The pterocellins, novel bioactive alkaloids from the marine bryozoan Pterocella vesiculosa” (J Nat Prod, 2003)

Assays:
[1] = Cytotoxicity against african green monkey BSC1 cells at 40 ug/disk; type: cell-based; details: chlorocebus aethiops, bsc-1
In short: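 BSC-1 cells (ATCC CCL 26), a line derived from African green monkey kidney, are the host cells of the combined antiviral/cytotoxicity assay. Cytotoxicity is scored on these cells within that assay.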

[2] = system: Escherichia coli; assay: Antimicrobial activity against Escherichia coli assessed per disk; type: functional
[3] = system: Pseudomonas aeruginosa; assay: Antimicrobial activity against Pseudomonas aeruginosa assessed per disk; type: functional
[4] = system: Trichophyton mentagrophytes; assay: Antimicrobial activity against Trichophyton mentagrophytes assessed per disk; type: functional
[5] = system: CCRF-CEM; assay: Growth inhibition of human CCRF-CEM cells; type: functional
[6] = system: HL-60(TB); assay: Growth inhibition of human HL-60(TB) cells; type: functional
[7] = Growth inhibition of human […] cells; type: functional
[8] = system: SR; assay: Growth inhibition of human SR cells; type: functional
[9] = system: A549; assay: Growth inhibition of human A549 cells; type: functional
[10] = system: EKVX; assay: Growth inhibition of human EKVX cells; type: functional
[11] = system: HOP-62; assay: Growth inhibition of human HOP62 cells; type: functional
[12] = system: HOP-92; assay: Growth inhibition of human HOP92 cells; type: functional
[13] = system: NCI-H322M; assay: Growth inhibition of human NCI-H322M cells; type: functional
[14] = system: NCI-H460; assay: Growth inhibition of human NCI-H460 cells; type: functional
[15] = system: NCI-H522; assay: Growth inhibition of human NCI-H522 cells; type: functional
[16] = system: COLO 205; assay: Growth inhibition of human COLO205 cells; type: functional
[17] = system: HCC 2998; assay: Growth inhibition of human HCC2998 cells; type: functional
[18] = system: HCT-116; assay: Growth inhibition of human HCT116 cells; type: functional
[19] = system: HT-29; assay: Growth inhibition of human HT-29 cells; type: functional
[20] = system: KM12; assay: Growth inhibition of human KM12 cells; type: functional
[21] = system: SF-268; assay: Growth inhibition of human SF268 cells; type: functional
[22] = system: SF-539; assay: Growth inhibition of human SF539 cells; type: functional
[23] = system: SNB-19; assay: Growth inhibition of human SNB19 cells; type: functional
[24] = system: SNB-75; assay: Growth inhibition of human SNB75 cells; type: functional
[25] = system: LOX IMVI; assay: Growth inhibition of human LOXIMVI cells; type: functional
[26] = system: Malme-3M; assay: Growth inhibition of human MALME-3M cells; type: functional
[27] = system: SK-MEL-2; assay: Growth inhibition of human SK-MEL-2 cells; type: functional
[28] = system: SK-MEL-28; assay: Growth inhibition of human SK-MEL-28 cells; type: functional
[29] = system: SK-MEL-5; assay: Growth inhibition of human SK-MEL-5 cells; type: functional
[30] = system: UACC-257; assay: Growth inhibition of human UACC257 cells; type: functional
[31] = system: UACC-62; assay: Growth inhibition of human UACC62 cells; type: functional
[32] = system: OVCAR-3; assay: Growth inhibition of human OVCAR-3 cells; type: functional
[33] = system: OVCAR-4; assay: Growth inhibition of human OVCAR4 cells; type: functional
[34] = system: OVCAR-5; assay: Growth inhibition of human OVCAR5 cells; type: functional
[35] = system: OVCAR-8; assay: Growth inhibition of human OVCAR8 cells; type: functional
[36] = system: SK-OV-3; assay: Growth inhibition of human SKOV3 cells; type: functional
[37] = system: A498; assay: Growth inhibition of human A498 cells; type: functional
[38] = system: ACHN; assay: Growth inhibition of human ACHN cells; type: functional
[39] = system: CAKI-1; assay: Growth inhibition of human Caki1 cells; type: functional
[40] = system: PC-3; assay: Growth inhibition of human PC3 cells; type: functional
[41] = system: NCI/ADR-RES; assay: Growth inhibition of human NCI/ADR-RES cells; type: functional
[42] = Growth inhibition of human Hs 578T cells; type: functional
[43] = system: MDA-N; assay: Growth inhibition of human MDA-N cells; type: functional
[44] = system: T47D; assay: Growth inhibition of human T47D cells; type: functional
[45] = system: Amorphotheca resinae; assay: Antimicrobial activity against Cladosporium resinae assessed per disk; type: functional
[46] = read-out: LC50 (the source's name)

## COc1cn2c(cc1=O)C(=O)c1ccnc(Cc3ccccc3)c1-2 [PTEROCELLIN B]
[1]
  Activity: Toxic
[2]
  MIC: >60 µg
[3]
  MIC: >60 µg
[4]
  MIC: 3.9 µg
[5]
  GI50: 1700 nM
  TGI: 5200 nM
[5]; [46]
  CC50: > 100000 nM
[6]
  GI50: 1000 nM
  TGI: 5100 nM
[6]; [46]
  CC50: 43500 nM
[7]
  GI50: 1500 nM
  TGI: 4900 nM
[7]; [46]
  CC50: > 100000 nM
[8]
  GI50: 200 nM
  TGI: 1300 nM
[8]; [46]
  CC50: 3700 nM
[9]
  GI50: 200 nM
  LC50 (50% cell kill concentration): 1800 nM
  TGI: 500 nM
[10]
  GI50: 1400 nM
  TGI: 3800 nM
[10]; [46]
  CC50: 10700 nM
[11]
  GI50: 1000 nM
  TGI: 2100 nM
[11]; [46]
  CC50: 4600 nM
[12]
  GI50: 1700 nM
  TGI: 3800 nM
[12]; [46]
  CC50: 8800 nM
[13]
  GI50: 1100 nM
  LC50 (concentration killing 50% of cells): 4700 nM
  TGI: 2200 nM
[14]
  GI50: 200 nM
  LC50 (concentration causing 50% cell kill): 5500 nM
  TGI: 800 nM
[15]
  GI50: 1100 nM
  TGI: 2400 nM
[15]; [46]
  CC50: 5200 nM
[16]
  GI50: 700 nM
  TGI: 2300 nM
[16]; [46]
  CC50: 6100 nM
[17]
  GI50: 400 nM
  LC50 (concentration killing 50% of cells): 3200 nM
  TGI: 1000 nM
[18]
  GI50: 500 nM
  LC50: 4000 nM
  TGI: 1600 nM
[19]
  GI50: 500 nM
  LC50: 27300 nM
  TGI: 3200 nM
[20]
  GI50: 600 nM
  TGI: 1900 nM
[20]; [46]
  CC50: 4500 nM
[21]
  GI50: 1700 nM
  LC50 (concentration killing 50% of cells): 21500 nM
  TGI: 5500 nM
[22]
  GI50: 1100 nM
  TGI: 2700 nM
[22]; [46]
  CC50: 6400 nM
[23]
  GI50: 1600 nM
  TGI: 3300 nM
[23]; [46]
  CC50: 7000 nM
[24]
  GI50: 200 nM
  TGI: 900 nM
[24]; [46]
  CC50: 5300 nM
[25]
  GI50: 400 nM
  LC50: 13200 nM
  TGI: 2400 nM
[26]
  GI50: 30 nM
  TGI: 100 nM
[26]; [46]
  CC50: 300 nM
[27]
  GI50: 700 nM
  TGI: 2200 nM
[27]; [46]
  CC50: 5300 nM
[28]
  GI50: 1000 nM
  TGI: 2600 nM
[28]; [46]
  CC50: 6700 nM
[29]
  GI50: 100 nM
  TGI: 300 nM
[29]; [46]
  CC50: 500 nM
[30]
  GI50: 200 nM
  TGI: 700 nM
[30]; [46]
  CC50: 2900 nM
[31]
  GI50: 200 nM
  LC50 (50% cell kill): 4100 nM
  TGI: 600 nM
[32]
  GI50: 200 nM
  TGI: 600 nM
[32]; [46]
  CC50: 3200 nM
[33]
  GI50: 1300 nM
  LC50: 5600 nM
  TGI: 2700 nM
[34]
  GI50: 1200 nM
  TGI: 2400 nM
[34]; [46]
  CC50: 4900 nM
[35]
  GI50: 700 nM
  TGI: 7600 nM
[35]; [46]
  CC50: 84800 nM
[36]
  GI50: 2700 nM
  TGI: 13800 nM
[36]; [46]
  CC50: 47100 nM
[37]
  GI50: 1900 nM
  TGI: 4000 nM
[37]; [46]
  CC50: 8500 nM
[38]
  GI50: 1100 nM
  TGI: 2900 nM
[38]; [46]
  CC50: 7800 nM
[39]
  GI50: 1500 nM
  TGI: 3300 nM
[39]; [46]
  CC50: 7400 nM
[40]
  GI50: 1600 nM
  LC50 (concentration killing 50% of cells): 26600 nM
  TGI: 5900 nM
[41]
  GI50: 1400 nM
  TGI: 3900 nM
[41]; [46]
  CC50: 15300 nM
[42]
  GI50: 5100 nM
  TGI: > 100000 nM
[42]; [46]
  CC50: > 100000 nM
[43]
  GI50: 200 nM
  TGI: 300 nM
[43]; [46]
  CC50: 600 nM
[44]
  GI50: 1300 nM
  TGI: 3200 nM
[44]; [46]
  CC50: > 100000 nM
[45]
  MIC: >60 µg
